The results in this text go back to ChEMBL document CHEMBL4622973, “Discovery of Potent Small-Molecule SIRT6 Activators: Structure-Activity Relationship and Anti-Pancreatic Ductal Adenocarcinoma Activity” (J Med Chem, 2020).

Calls of active or inactive are those of the source. No cut-off for these calls is given here.

The target in test [1] is T1, NAD-dependent protein deacylase sirtuin-6 (Homo sapiens, UniProt Q8N6T7). Description: Activation of N-terminal his-tagged human SIRT6 expressed in Escherichia coli M15 [pREP4] assessed as increase in peptide demyristoylation at 20 uM incubated for 120 mins using Ac-EALPKK(Myr)-AMC substrate by FDL assay relative to control. An outline of the steps:
(§1)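 Demyristoylation: 1 µM recombinant SIRT6 preincubated with compound for 20 min at 37 °C in 50 mM Tris-HCl pH 8.0, BSA 1 mg/mL, 1 mM DTT, with 10 µM Ac-EALPKK(Myr)-AMC. Started with 1 mM NAD and run 120 min at 37 °C. Developed 120 min at 37 °C with 5 mg/mL trypsin/8 mM nicotinamide. Fluorescence read. Mean ± s.d., triplicate wells, three independent experiments.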

In test [2] the target is T1, NAD-dependent protein deacylase sirtuin-6. Nature of the test: Activation of N-terminal his-tagged human SIRT6 expressed in Escherichia coli M15 [pREP4] assessed as increase in peptide demyristoylation incubated for 120 mins using Ac-EALPKK(Myr)-AMC substrate by FDL assay relative to control. The procedure, abridged:
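Demyristoylation: 1 µM recombinant SIRT6 preincubated with compound for 20 min at 37 °C in 50 mM Tris-HCl pH 8.0, BSA 1 mg/mL, 1 mM DTT, with 10 µM Ac-EALPKK(Myr)-AMC. Fluorescence read. Mean ± s.d., triplicate wells, three independent experiments.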

The subject of a further test is ASPC1. Description: Antiproliferative activity against human AsPC1 cells assessed as reduction in cell viability incubated for 72 hrs by MTT assay. Type of test: functional, cell-based. To be noted: ASPC1, 72 h. An outline of the steps:
(§2)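 PDAC cells grown in DMEM or RPMI1640 with 10% FBS and penicillin/streptomycin at 37 °C, 5% CO2. Plated in triplicate, then treated with a concentration series for 72 h. Viability read by MTT. IC50 calculated from dose-response curves.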
On the technique in general: Formazan colour is commonly taken as a measure of viable cells.

The next test has as its system MIA PaCa-2. Nature of the test: Antiproliferative activity against human MIAPaCa2 cells assessed as reduction in cell viability incubated for 72 hrs by MTT assay. Type of test: functional, cell-based. To be noted: MIA PaCa-2, 72 h. An outline of the steps: as §2
The test system of test [3] is PANC-1. Description: Antiproliferative activity against human PANC1 cells assessed as reduction in cell viability incubated for 72 hrs by MTT assay. Type of test: functional, cell-based. To be noted: PANC-1, 72 h. An outline of the steps:
as §2

A further test has as its system BXPC-3. Nature of the test: Antiproliferative activity against human BxPC3 cells assessed as reduction in cell viability incubated for 72 hrs by MTT assay. Type of test: functional, cell-based. To be noted: BXPC-3, 72 h. The procedure, abridged:
as §2

The test system of test [4] is PANC-1. Description: Antitumor activity against human PANC1 cells xenografted in BALB/c nude mouse assessed as inhibition of tumor growth at 150 mg/kg/day, po for 30 days relative to control. Type of test: functional. The following applies: PANC-1, po, 720 h, read-out: TGI. The procedure, abridged: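 Female BALB/c nude mice, 6-8 weeks old, injected subcutaneously in the right flank with 5×10^6–1×10^7 PANC-1 cells. At 130-150 mm³, mice randomized into 4 groups (n = 6) and dosed orally once daily for 30 days against vehicle. Tumor volume followed over time. Inhibition rate assessed against control.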
A general note: A xenograft is tissue or cells of one species grown in another, often human tumour cells in immunodeficient mice.

Test [5] has as its target T1, NAD-dependent protein deacylase sirtuin-6. Nature of the test: Activation of N-terminal his-tagged human SIRT6 expressed in Escherichia coli M15 [pREP4] assessed as increase in peptide demyristoylation at 100 uM incubated for 120 mins using Ac-EALPKK(Myr)-AMC substrate by FDL assay relative to control. The procedure, abridged:
as §1

T1 sequence (Q8N6T7 whole entry): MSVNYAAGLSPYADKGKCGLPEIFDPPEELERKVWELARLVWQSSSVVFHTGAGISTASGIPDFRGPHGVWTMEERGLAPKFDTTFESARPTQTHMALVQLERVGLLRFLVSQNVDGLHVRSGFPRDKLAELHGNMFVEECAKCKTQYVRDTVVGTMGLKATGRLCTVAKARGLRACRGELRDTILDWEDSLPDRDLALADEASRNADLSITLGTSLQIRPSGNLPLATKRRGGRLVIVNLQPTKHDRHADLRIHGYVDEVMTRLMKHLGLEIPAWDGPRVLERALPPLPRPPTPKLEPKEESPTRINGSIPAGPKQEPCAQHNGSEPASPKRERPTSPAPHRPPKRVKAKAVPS

In the case of `CCOc1ccc(NC(=O)c2cc(-c3ccc(OC)c(OC)c3)nc3ccccc23)cc1`, the Activity in test [1] came to 166%. The EC1.5 in test [2] amounted to 10.3 µM.
For the compound `O=C(NCc1ccc(Cl)c(Cl)c1)c1cc(-c2cc3ccccc3o2)nc2ccccc12`, the Activity in test [1] was found to be 314%. For the same compound, the EC1.5 in test [2] came out at 5.91 µM.
Turning to `O=C(NCc1ccc(F)cc1)c1cc(-c2cc3ccccc3o2)nc2ccccc12`, in test [1], the Activity is 482%. Moreover, the EC1.5 in test [2] came out at 2.19 µM.
The term IC50 denotes the concentration at which inhibition is half-maximal. On to `COC(=O)c1cc(NS(=O)(=O)c2cc(Cl)cc(Cl)c2)ccc1S(=O)(=O)Nc1cc(Br)c(F)cc1C`, for which the IC50 in the test with ASPC1 amounted to 50.5 µM; in the test with MIA PaCa-2, 55.6 µM; in the test with PANC-1 [3], 35.2 µM; with BXPC-3 it was 58 µM. In the test with PANC-1 [4], the inhibition in vivo at 150 mg/kg/day was 78%.
For `COc1ccc(-c2cc(C(=O)Nc3ccc(C(F)(F)F)cc3Cl)c3ccccc3n2)cc1OC`, the Activity in test [1] amounted to 181%. In addition, in test [2], the EC1.5 amounted to 7.53 µM.
Regarding `O=C(Nc1cc(C(F)(F)F)ccc1Cl)c1cc(-c2ccc3c(c2)OCO3)nc2ccccc12`, the Activity in test [1] is 228%. Further, in test [2], the EC1.5 was 14.9 µM.
On the same counts, the results for `Cc1ccc(C)c(NC(=O)c2cc(-c3cc4ccccc4o3)nc3ccccc23)c1` are 349% and 3.47 µM.
Regarding `Cc1cc(Nc2cc(CN3CCOCC3)c3nc(C)c(Cc4ccc(Cl)cc4F)n3n2)n[nH]1`, in test [5], the result was Active. Besides, the EC1.5 in test [2] is 118 µM.
With `COC(=O)c1c2c(c3ccccc3c1O)OC(C)(C)C=C2`, the outcome in test [5] was Active. Moreover, in test [2], the EC1.5 is 228 µM.
In the case of `Cc1ccc(-c2cc(C(=O)Nc3cc(C(F)(F)F)ccc3Cl)c3ccccc3n2)o1`, the Activity in test [1] came out at 184%. Also, in test [2], the EC1.5 stood at 18.6 µM.
Turning to `O=C(NC(c1ccccc1)c1ccccn1)c1cc(-c2cc3ccccc3o2)nc2ccccc12` (stereo not drawn), the Activity in test [1] came to 321%. For the same compound, in test [2], the EC1.5 came to 7.59 µM.
For `COc1ccc(-c2cc(C(=O)Nc3c(C)cc(C)cc3C)c3ccccc3n2)cc1OC`, the Activity in test [1] turned out to be 284%. Besides, the EC1.5 in test [2] worked out at 4.77 µM.
In the case of `COc1ccc(-c2cc(C(=O)Nc3ccc(Oc4ccccc4)cc3)c3ccccc3n2)cc1OC`, in test [1], the Activity is 239%. Besides, in test [2], the EC1.5 came out at 6.47 µM.
With `COc1ccc(-c2cc(C(=O)NCc3ccc(C)cc3)c3ccccc3n2)cc1OC`, the Activity in test [1] was 225%. In test [2], the EC1.5 was determined as 7.78 µM.
Regarding `COc1ccc(-c2cc(C(=O)Nc3ccc(Cl)c(Cl)c3)c3ccccc3n2)cc1OC`, the result in test [5] was Active. For the same compound, the Activity in test [1] turned out to be 148%. Further, the EC1.5 in test [2] turned out to be 27.1 µM.
Consider `Cc1cc(C)c(NC(=O)c2cc(-c3cc4ccccc4o3)nc3ccccc23)c(C)c1`, for which, in test [1], the Activity is 315%. In addition, in test [2], the EC1.5 was found to be 3.71 µM.
The matching figures for `O=C(Nc1cccc(Cl)c1Cl)c1cc(-c2cc3ccccc3o2)nc2ccccc12`: 163% and 20.7 µM.
Regarding `COc1ccc(-c2cc(C(=O)Nc3cccc(Cl)c3Cl)c3ccccc3n2)cc1OC`, in test [1], the Activity worked out at 224%. For the same compound, the EC1.5 in test [2] was determined as 5.97 µM.
On to `COc1ccc(-c2cc(C(=O)Nc3cc(C(F)(F)F)ccc3Cl)c3ccccc3n2)cc1`, for which, in test [1], the Activity is 163%. Also, the EC1.5 in test [2] came to 20.7 µM.
Consider `COc1ccc(-c2cc(C(=O)Nc3cc(C)ccc3C)c3ccccc3n2)cc1OC`, for which, in test [1], the Activity came out at 313%. The EC1.5 in test [2] came to 5.61 µM.
The matching figures for `COc1ccc(-c2cc(C(=O)Nc3cc(C(F)(F)F)cc(C(F)(F)F)c3)c3ccccc3n2)cc1OC`: 250% and 6.38 µM.
In the case of `O=C(Nc1cc(C(F)(F)F)ccc1Cl)c1cc(-c2ccc3c(c2)OCCO3)nc2ccccc12`, the Activity in test [1] stood at 159%. In test [2], the EC1.5 stood at 29.4 µM.
In the case of `Cc1c(Cl)cccc1NC(=O)c1cc(-c2cc3ccccc3o2)nc2ccccc12`, in test [1], the Activity came out at 205%. Also, the EC1.5 in test [2] came to 9.01 µM.
Take `O=C(Nc1ccc(C(F)(F)F)cc1)c1cc(-c2cc3ccccc3o2)nc2ccccc12`: the Activity in test [1] was 335%. The EC1.5 in test [2] is 5.17 µM.
For the compound `O=C(Nc1ccc(C(F)(F)F)cc1Cl)c1cc(-c2cc3ccccc3o2)nc2ccccc12`, the Activity in test [1] came out at 287%. Moreover, the EC1.5 in test [2] is 4.96 µM.
Turning to `COc1ccc(-c2cc(C(=O)Nc3cccc(Cl)c3C)c3ccccc3n2)cc1OC`, in test [1], the Activity came out at 199%. Also, the EC1.5 in test [2] was 19 µM.
Regarding `O=C(Nc1cccc(F)c1)c1cc(-c2cc3ccccc3o2)nc2ccccc12`, the Activity in test [1] came to 216%. Moreover, the EC1.5 in test [2] amounted to 4.86 µM.
In the case of `O=C(Nc1cc(C(F)(F)F)cc(C(F)(F)F)c1)c1cc(-c2cc3ccccc3o2)nc2ccccc12`, the Activity in test [1] stood at 430%. In addition, the EC1.5 in test [2] turned out to be 3.11 µM.
On the same counts, the results for `O=C(Nc1cc(C(F)(F)F)ccc1Cl)c1cc(-c2cc3ccccc3o2)nc2ccccc12` are 762% and 0.85 µM.
For `COc1ccccc1C(=O)Nc1cc2c(cc1N1CCCCC1)n(C)c(=O)n2C`, in test [5], the result was Active. Also, the EC1.5 in test [2] amounted to 110 µM.
In the case of `Cc1ccc(CNC(=O)c2cc(-c3cc4ccccc4o3)nc3ccccc23)cc1`, in test [1], the Activity was found to be 208%. Also, the EC1.5 in test [2] stood at 14.5 µM.
As for `COc1cccc2cc(-c3cc(C(=O)Nc4cc(C(F)(F)F)ccc4Cl)c4ccccc4n3)oc12`, the Activity in test [1] was determined as 321%. In addition, in test [2], the EC1.5 came out at 5.96 µM.
